Laboratory results from PMC10127574 (ACS chemical biology, 2015).
Like-named read-outs stand apart in the source and are kept apart here.

Tests used:
extracellular IDE = biological target: T1, extracellular IDE (Homo sapiens, UniProt P14735); experiment: cell-based IDE activity assay
T1 sequence (P14735 1-1019): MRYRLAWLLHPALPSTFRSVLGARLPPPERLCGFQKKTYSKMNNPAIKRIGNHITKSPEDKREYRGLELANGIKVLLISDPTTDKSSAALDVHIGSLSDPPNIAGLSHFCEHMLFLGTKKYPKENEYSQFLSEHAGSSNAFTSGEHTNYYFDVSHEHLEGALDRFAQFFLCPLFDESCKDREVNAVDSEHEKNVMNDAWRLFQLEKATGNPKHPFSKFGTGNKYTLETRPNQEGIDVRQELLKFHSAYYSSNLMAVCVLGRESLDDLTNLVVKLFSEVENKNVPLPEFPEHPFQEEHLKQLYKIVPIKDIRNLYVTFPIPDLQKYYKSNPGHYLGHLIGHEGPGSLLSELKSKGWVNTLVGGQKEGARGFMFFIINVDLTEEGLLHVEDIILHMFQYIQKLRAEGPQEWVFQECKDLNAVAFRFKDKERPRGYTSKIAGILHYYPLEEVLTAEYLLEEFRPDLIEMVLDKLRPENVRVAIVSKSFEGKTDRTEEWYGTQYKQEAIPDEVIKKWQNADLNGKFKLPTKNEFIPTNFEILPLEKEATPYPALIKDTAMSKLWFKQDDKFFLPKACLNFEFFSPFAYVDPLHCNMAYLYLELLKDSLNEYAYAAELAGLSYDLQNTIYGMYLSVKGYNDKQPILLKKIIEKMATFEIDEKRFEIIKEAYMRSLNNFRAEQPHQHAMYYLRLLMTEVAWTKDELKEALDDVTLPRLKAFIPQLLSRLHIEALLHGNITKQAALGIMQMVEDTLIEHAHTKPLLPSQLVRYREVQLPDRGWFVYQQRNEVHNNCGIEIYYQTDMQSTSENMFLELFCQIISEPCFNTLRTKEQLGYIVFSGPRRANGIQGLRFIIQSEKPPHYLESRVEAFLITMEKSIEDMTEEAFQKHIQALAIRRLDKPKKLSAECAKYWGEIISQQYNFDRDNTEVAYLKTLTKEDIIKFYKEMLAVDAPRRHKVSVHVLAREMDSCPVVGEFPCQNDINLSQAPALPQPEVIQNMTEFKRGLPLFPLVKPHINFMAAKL
Outline: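 Extracellular IDE secreted by HEK-293 cells, harvested mechanically rather than by trypsin, served as the endogenous enzyme source. Activity was read by fluorescence polarization with fluoresceinated, biotinylated Aß peptide (FAßB) in DTT-free solutions. The primary screen used a nominal compound concentration of 6 μM. Confirmed hits were retested in dose-response format to give apparent IC50.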

[1] = biological target: T2, recombinant wild-type IDE (WT-IDE) (Homo sapiens, UniProt P14735); experiment: cell-free IDE activity assay with fluorogenic peptide substrate FRET1; assay type: biochemical
T2 sequence (P14735 1-1019): T1 sequence (P14735 1-1019)

IDE = biological target: T3, IDE (Homo sapiens, UniProt P14735); experiment: insulin degradation, homogeneous time-resolved fluorescence-based assay; assay type: biochemical; conditions: read-out: IC50^app in vitro, insulin; insulin as substrate; n=4
T3 sequence (P14735 1-1019): T1 sequence (P14735 1-1019)

[2] = biological target: T4, intracellular pools of IDE (Mus musculus, UniProt Q9JHR7); experiment: intracellular IDE activity in BV-2 cells; assay type: cell-based; conditions: 30 μM, 16 h, cell extracts
T4 sequence (Q9JHR7 1-1019): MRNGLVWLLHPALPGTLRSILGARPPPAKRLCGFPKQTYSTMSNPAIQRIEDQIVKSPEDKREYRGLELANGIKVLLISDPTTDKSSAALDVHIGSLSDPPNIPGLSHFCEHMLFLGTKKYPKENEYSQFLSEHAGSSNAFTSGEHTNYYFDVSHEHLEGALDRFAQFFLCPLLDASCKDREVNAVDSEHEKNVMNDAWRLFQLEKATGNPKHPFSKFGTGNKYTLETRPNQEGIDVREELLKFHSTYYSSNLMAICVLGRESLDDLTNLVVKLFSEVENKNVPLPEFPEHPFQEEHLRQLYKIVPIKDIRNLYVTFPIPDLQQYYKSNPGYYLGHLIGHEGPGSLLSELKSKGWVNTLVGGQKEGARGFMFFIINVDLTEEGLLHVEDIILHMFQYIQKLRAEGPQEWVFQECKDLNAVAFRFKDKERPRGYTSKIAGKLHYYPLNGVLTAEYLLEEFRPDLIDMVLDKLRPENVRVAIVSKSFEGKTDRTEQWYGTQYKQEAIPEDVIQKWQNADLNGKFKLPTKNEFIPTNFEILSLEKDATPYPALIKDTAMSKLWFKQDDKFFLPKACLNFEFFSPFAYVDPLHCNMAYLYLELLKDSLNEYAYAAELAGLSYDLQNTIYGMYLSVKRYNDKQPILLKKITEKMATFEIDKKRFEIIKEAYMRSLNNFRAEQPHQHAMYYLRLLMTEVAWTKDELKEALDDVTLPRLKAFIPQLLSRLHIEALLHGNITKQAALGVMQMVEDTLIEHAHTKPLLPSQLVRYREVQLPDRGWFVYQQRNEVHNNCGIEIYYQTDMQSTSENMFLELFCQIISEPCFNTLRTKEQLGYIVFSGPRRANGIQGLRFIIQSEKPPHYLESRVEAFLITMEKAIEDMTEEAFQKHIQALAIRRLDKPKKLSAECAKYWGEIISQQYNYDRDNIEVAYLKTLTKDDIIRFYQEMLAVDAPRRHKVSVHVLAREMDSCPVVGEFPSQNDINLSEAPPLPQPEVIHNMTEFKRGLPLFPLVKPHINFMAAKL
Outline: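 BV-2 cells were treated 16 h with 30 μM compound, then conditioned medium was collected. Cells were washed in PBS, lysed hypotonically in 50 mM Tris-HCl at 4 °C, extruded through a needle and centrifuged. Extracts were diluted 1:200 (v:v). Activity was measured by avidin-agarose precipitation Aß degradation assay with FAßB. Mean ± SEM, 3 replications.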

[3] = liver microsome stability, rat; assay type: in vitro ADME; conditions: rat liver microsomes

- IC50 (extracellular IDE; read-out: IC50^app cell-based, Table 2): 110 nM
- IC50 (extracellular IDE; read-out: IC50^app in cells, FAßB, Table 3, n=4): 110 ± 12 nM
- BEI (binding efficiency index, pIC50^app/MW, kDa) [1]: 15
- IC50 ([1]; read-out: IC50^app cell-free, Table 2): 63 nM
- IC50 ([1]; read-out: IC50^app in vitro, FRET1, Table 3, n=5): 63 ± 8.1 nM
- IC50 (IDE): 82 ± 20.2 nM
- inhibition of intracellular pools of IDE in BV-2 cells [2]: does not affect
- Liver microsome stability, Rat [3]: 50 min
SMILES: O=c1c2cc(F)ccc2sn1-c1cc(S(=O)(=O)N2CCOCC2)ccc1N1CCOCC1 [Compound 8, 5-fluoro-2-(2-morpholin-4-yl-5-morpholin-4-ylsulfonylphenyl)-1,2-benzothiazol-3-one]
